Data set [1] has as its system porcine epidemic diarrhea virus. The data set is described as follows: Antiviral activity against PEDV, CPE reduction by SRB method in Vero cells. In kind it is cell-based, porcine epidemic diarrhea virus (PEDV CV 777). (In SRB staining, fixed cells bind dye roughly in proportion to their protein.)
Data set [2] is described as follows: Cytotoxicity SRB assay in Vero cells. In kind it is cell-based, african green monkey. The settings on record: african green monkey, CC50, concentration required to reduce cell growth by 50%, 48 h. The method, boiled down:
(§1)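 Vero cells seeded at 2 × 10^4/well and grown 1 day, then given medium with serially diluted test compound for 48 h. After PBS wash, cells fixed with cold 70% acetone (30 min, −20 °C), dried and stained 30 min with 0.4% SRB in 1% acetic acid. Dye solubilised in 10 mM Tris and read at A540 (ref 620 nm). CC50 read graphically from % of control curves.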

The test system of the next data set is Vero cells. The data set is described as follows: Cytotoxicity SRB assay in Vero cells. In kind it is cell-based, african green monkey. Summed up: as §1
The test system of a further data set is PEDV. The data set is described as follows: Time-of-addition effect on PEDV replication in Vero cells. In kind it is cell-based, porcine epidemic diarrhea virus. The method, boiled down:
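Vero cells seeded at 2 × 10^4/well and grown 1 day, then PBS-washed. […] After 2 days, SRB CPE-reduction read-out expressed as inhibition rate; mean ± S.D. of three independent experiments.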

Data set [3] has as its system membrane (M) gene of PEDV. The data set is described as follows: RT-PCR analysis of PEDV replication. In kind it is cell-based, porcine epidemic diarrhea virus. Conditions: 10 μg/mL; RNA extracted 24 and 48 h after infection.
The next data set has as its system TGEV. The data set is described as follows: Antiviral activity against TGEV in ST cells. In kind it is cell-based, transmissible gastroenteritis virus.
The subject of another data set is PRCV. The data set is described as follows: Antiviral activity against PRCV in ST cells. In kind it is cell-based, porcine respiratory coronavirus. Summed up: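 PRCV (ATCC VR-2384) grown on ST pig testis cells kept in MEM with 10% FBS and 0.01% antibiotic-antimycotic. Read-out is SRB-based reduction of virus-induced CPE. IC50 is the concentration giving 50% inhibition of CPE, in μg/mL. TI = CC50/IC50. Values are means of three independent experiments run in triplicate ± S.D.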

The test system of the next data set is ST cells. The data set is described as follows: Cytotoxicity SRB assay in ST cells. In kind it is cell-based, pig. Conditions: for Cytotoxicity: highest concentrations tested. The method, boiled down:
(§2)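 ST pig testis cells kept in MEM with 10% FBS and 0.01% antibiotic-antimycotic. SRB staining gives cell growth. CC50 is the concentration reducing cell growth by 50%, in μg/mL. Values are means of three independent experiments run in triplicate ± S.D.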

Data set [4] can be described thus: Cytotoxicity SRB assay in ST cells. In kind it is cell-based, pig. Conditions: pig. Summed up:
as §2

The mark [5] stands for this setting: interferon-α in units, listed as interferon-α.

As usually defined, the CC50 is the concentration at which the toxic effect on the cells reaches its halfway point. The low end stands for greater toxicity to the cells, the high end for lower toxicity to the cells. Broadly, the IC50 is the concentration needed to halve the response being measured. The term inhibition denotes the share of the control response that was lost under treatment.

Converted amounts (≈) assume the structure as drawn. “And” between values parts separate entries of the source, which are not always exact repeats. Identical values can stand only once. Like-named read-outs stand apart in the source and are kept apart here.

As for `O=c1cc(-c2ccc(O)cc2)oc2cc(O)cc(O)c12` [Apigenin], the “IC50, concentration required to inhibit virus-induced CPE by 50%” value (shortened to “IC50 … to inhibit virus-induced CPE by 50%”) in data set [1] (SRB, 2 days) is 0.1 ± 0.1 µg/mL (≈ 0.37 µM); in data set [1] (SRB, 2 days, listed as apigenin), “less than 12 μg/mL”. In data set [2], this compound had a CC50 at 48 h of more than 50 mg/L.

As for `O.Oc1cc(O)c2c(c1)O[C@H](c1ccc(O)c(O)c1)[C@@H](O)C2` [Catechin], the “TI, therapeutic index = CC50/IC50” value in data set [1] is more than 9.0. Moreover, the “IC50 … to inhibit virus-induced CPE by 50%” value is 11.1 ± 7.1 µg/mL in data set [1] (SRB, 2 days) and “less than 12 μg/mL” in data set [1] (SRB, 2 days, listed as catechin). The “CC50, concentration required to reduce cell growth by 50%” value (from here on “CC50 … to reduce cell growth by 50%”) in the data set with Vero cells (48 h) was more than 100 µg/mL.

As for `O=c1ccc2ccccc2o1` [Coumarin], the “TI, therapeutic index = CC50/IC50” value in data set [1] was 4.8.

For `O=c1cc(-c2ccc(O)c(O)c2)oc2cc(O)cc(O)c12` [Luteolin], the “IC50 … to inhibit virus-induced CPE by 50%” value in data set [1] (SRB, 2 days) was 0.2 ± 0.2 µg/mL (≈ 0.699 µM); in data set [1] (SRB, 2 days, listed as luteolin) it was “less than 12 μg/mL”. For the same compound, the CC50 at 48 h in data set [2] was determined as 6.7 mg/L (≈ 23.4 µM).

Regarding `C[C@@H]1O[C@@H](Oc2cc(O)c3c(=O)c(O)c(-c4ccc(O)c(O)c4)oc3c2)[C@H](O)[C@H](O)[C@H]1O` [Q7R, quercetin 7-rhamnoside], the “TI, therapeutic index = CC50/IC50” value is 7142 and > 7142.86 in data set [1]; more than 7142.86 in [1] (listed as Quercetin 7-rhanmoside); more than 1.58 with TGEV (TGEV in ST cells); more than 1.67 in the data set with PRCV (PRCV in ST cells). For the same compound, the “IC50 … to inhibit virus-induced CPE by 50%” value in data set [1] (SRB, 2 days) was 0.014 ± 0.005 µg/mL (≈ 0.0312 µM). Besides, the “CC50 … to reduce cell growth by 50%” value in the data set with Vero cells (48 h) is more than 100 µg/mL. The “Inhibition rate (time of addition)” value with PEDV (10 μg/mL added at 0, 1, 2 and 4 h after virus inoculation, SRB after 2 days) is reported as “higher than 85%”. In [3], the “Intensity of the RT-PCR product band of PEDV” value is “decreased the intensity of the product band of PEDV at 24 and 48 h after infection”. In addition, the IC50 with TGEV (TGEV in ST cells) worked out at 63.31 ± 1.07 mg/L (≈ 141 µM); in the data set with PRCV (PRCV in ST cells), 59.76 ± 5.70 mg/L (≈ 133 µM). In the data set on ST cells, the CC50 was more than 100 mg/L. Further, the Cytotoxicity result with ST cells is “did not exhibit any cytotoxicity at the highest concentrations tested”.

As to `O=c1c(O)c(-c2ccc(O)c(O)c2)oc2cc(O)cc(O)c12` [Quercetin], the “TI, therapeutic index = CC50/IC50” value in [1] amounted to 214.8. Further, it took 365 mg/L (≈ 1210 µM) to reach half-maximal cytotoxicity in [2] (CC50 at 48 h).

In the case of `NC(=O)c1ncn([C@@H]2O[C@H](CO)[C@@H](O)[C@H]2O)n1` [Ribavirin], the “TI, therapeutic index = CC50/IC50” value in data set [1] is on record as 103.2; in the data set on PRCV (PRCV in ST cells), more than 1.62. Further, the figures for the CC50 at 48 h in [2] and in data set [4] were 423 mg/L (≈ 1730 µM) and more than 100 mg/L, respectively. Also, the inhibition at 10 µg/mL with PEDV (Porcine epidemic diarrhea virus, Vero, read-out: Inhibition rate (time of addition)) was less than 50%. In [3], the “Intensity of the RT-PCR product band of PEDV” value is listed as “did not decrease the intensity of the product band of PEDV at 48 h after infection”. The IC50 with TGEV (Alphacoronavirus 1) was determined as 55.1 ± 0.8 mg/L (≈ 226 µM); in the data set with PRCV (Alphacoronavirus 1) it was 61.6 ± 1.91 mg/L (≈ 252 µM). In addition, the Cytotoxicity result in the data set with ST cells is listed as “did not exhibit any cytotoxicity at the highest concentrations tested”.

Consider Interferon-α, for which the “TI, therapeutic index = CC50/IC50” value in data set [1] and in [1] (listed as interferon-α) was more than 192.3 in each case. In addition, the “IC50 … to inhibit virus-induced CPE by 50%” value in data set [1] (interferon-α in units) is given as 0.52 ± 0.5 unit; in [1] (setting [5]), 0.52 unit. Moreover, the “CC50 … to reduce cell growth by 50%” value in the data set with Vero cells (interferon-α in units) and in the data set on Vero cells (setting [5]) was more than 100 unit throughout.

Tannic acid: in data set [1], the “TI, therapeutic index = CC50/IC50” value is 9.2.

Values taken from PMC7114206 (Antiviral Research, 2008).
